In test [1] the test system is Aorta. Kind of test: Vasorelaxant activity in Wistar rat aortic rings assessed as reduction in KCL-induced contractile tone at 30 uM. The class given is functional. The method in brief:
(§1)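 Endothelium-denuded thoracic aortic rings from male normotensive Wistar rats (250–350 g), equilibrated 60 min, precontracted with KCl 30 mM. Compounds added cumulatively at threefold increasing concentrations up to 30 µM. Efficacy is the maximal relaxation, or the response at 30 µM, as % of KCl tone. pIC50 is −log molar concentration halving tone, not calculated below 50% efficacy; mean ± SE, 5–10 experiments.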

The test system of test [2] is Aorta. In words: Vasorelaxant activity in Wistar rat aortic rings assessed as reduction in KCL-induced contractile tone in presence of tetraethylammonium chloride. Format: functional, tissue-based.
Another test has as its system MDA-MB-231. In words: Antitumor activity against human MDA-MB-231 cells after 6 days by SRB assay. The class given is functional, cell-based. To be noted: MDA-MB-231, 144 h. The method in brief: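 MDA-MB-231 cells in DMEM with 5% FBS, 37 °C, 5% CO2, seeded 1.3 × 10³ cells/well and adhered 24 h; treated 0.25 to 64 µM (five wells per treatment, vehicle EtOH or DMSO) for 6 days. TCA-fixed, SRB-stained, OD 540 nm. Proliferation index = OD at day 6 / OD at time zero; IC50 from means of three independent experiments.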
A general note: The SRB assay estimates cell density from bound dye.

Test [3] relates to Aorta. In words: Vasorelaxant activity in Wistar rat aortic rings assessed as reduction in KCL-induced contractile tone. The class given is functional, tissue-based. The method in brief:
as §1

Structures are written as SMILES. Active and inactive are the calls of the source. The calls are words filed in the database; no cut-off is given here.

Turning to `Oc1ccc(-c2nc3cc(O)cc(O)c3s2)cc1`, in the test with Aorta [1], the Emax (in general, the maximal effect, on the per cent scale that the assay sets) at 30 µM came out at 39.6%. Besides, in the test with Aorta [2], the outcome was inactive. In the test on MDA-MB-231, it took 67.6 µM to reach half-maximal inhibition (IC50).

For the compound `Oc1ccc(/C=C/c2cc(O)cc(O)c2)cc1` [RESVERATROL], the Emax at 30 µM with Aorta [1] came out at 83%. The IC50 (as a rule, the concentration that inhibits the measured activity by half) with Aorta [3] is 6.92 µM. For the same compound, in the test with Aorta [2], the outcome was inactive.

For the compound `Oc1cc(O)cc(-c2cnc3cc(O)ccc3c2)c1`, the Emax at 30 µM in the test with Aorta [1] was 17.2%. Inhibition in the test on MDA-MB-231 was half-maximal at 17.4 µM (IC50).

With `O/N=C/c1ccc(-c2cc(O)cc(O)c2)cc1O` [SALICYLALDOXIME], the outcome with Aorta [2] was Active.

As for `Oc1cc(O)cc(-c2cc3cc(O)ccc3o2)c1`, the Emax at 30 µM in the test on Aorta [1] was 77.2%. Besides, the IC50 in the test with Aorta [3] was 15.5 µM; in the test on MDA-MB-231 it was 46.1 µM. In addition, in the test with Aorta [2], the result was inactive.

Consider `Oc1ccc(-c2nc3c(O)cc(O)cc3s2)cc1`, for which the Emax at 30 µM in the test with Aorta [1] turned out to be 80.6%. The IC50 in the test with Aorta [3] is 12.6 µM; in the test on MDA-MB-231, more than 100 µM. The result in the test on Aorta [2] was inactive.

Turning to `Oc1cc(O)cc(-c2ccc3cc(O)ccc3c2)c1`, the Emax at 30 µM in the test with Aorta [1] is 78.5%. In addition, the IC50 in the test with Aorta [3] was 12.9 µM. Moreover, in the test with Aorta [2], the result was inactive.

Regarding `Oc1cc(O)cc(-c2nc3ccc(O)cc3s2)c1`, in the test on Aorta [1], the Emax at 30 µM came to 88.2%. Also, the IC50 with Aorta [3] was 12 µM; in the test with MDA-MB-231, 19.4 µM. Further, the result with Aorta [2] was Active.

`Oc1cc(O)cc(-c2nc3cccc(O)c3s2)c1`: the Emax at 30 µM with Aorta [1] came to 76.8%. The IC50 in the test with Aorta [3] was 15.5 µM; with MDA-MB-231, 18.1 µM. In the test on Aorta [2], the outcome was inactive.

Turning to `Oc1cc(O)cc(-c2cc3ccc(O)cc3nc2Cl)c1`, the Emax at 30 µM in the test on Aorta [1] came to 84.6%. Further, the IC50 was 15.8 µM in the test on Aorta [3] and 47.4 µM in the test on MDA-MB-231. Further, the outcome in the test with Aorta [2] was inactive.
